Results reported in ChEMBL document CHEMBL1221393, “Effects of structure on inhibitory activity in a series of mechanism-based inhibitors of human neutrophil elastase” (Bioorg Med Chem, 2010).
The source made the active and inactive calls. No cut-off for these calls is given here.

Columns and labels:
[1] = target: T1, Neutrophil elastase (Homo sapiens) (UniProt P08246); assay: Ratio of Kinact to Ki for human neutrophil elastase
T1 sequence (whole entry): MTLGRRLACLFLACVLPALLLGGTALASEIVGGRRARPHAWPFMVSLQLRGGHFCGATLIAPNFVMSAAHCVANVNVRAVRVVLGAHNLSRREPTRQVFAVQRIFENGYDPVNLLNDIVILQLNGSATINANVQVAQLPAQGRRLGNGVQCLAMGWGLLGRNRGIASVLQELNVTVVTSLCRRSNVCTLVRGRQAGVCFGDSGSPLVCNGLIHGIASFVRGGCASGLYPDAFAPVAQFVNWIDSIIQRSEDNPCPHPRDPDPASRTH
Procedure, shortened: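 Progress-curve method: 10 nM HNE, MeOSuc-AAPV p-nitroanilide (105 μM) and inhibitor at several inhibitor-to-enzyme ratios in 0.1 M HEPES/0.5 M NaCl, pH 7.25, 2.5% DMSO. p-Nitroaniline release was monitored continuously at 410 nm. kobs came from nonlinear fitting of absorbance versus time; kinact/KI = kobs/[I], corrected for substrate concentration. Determined in duplicate.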

[2] = target: T2, Myeloblastin (Homo sapiens) (UniProt P24158); assay: Inhibition of human neutrophil proteinase 3 assessed as residual activity at 8.62
T2 sequence (whole entry): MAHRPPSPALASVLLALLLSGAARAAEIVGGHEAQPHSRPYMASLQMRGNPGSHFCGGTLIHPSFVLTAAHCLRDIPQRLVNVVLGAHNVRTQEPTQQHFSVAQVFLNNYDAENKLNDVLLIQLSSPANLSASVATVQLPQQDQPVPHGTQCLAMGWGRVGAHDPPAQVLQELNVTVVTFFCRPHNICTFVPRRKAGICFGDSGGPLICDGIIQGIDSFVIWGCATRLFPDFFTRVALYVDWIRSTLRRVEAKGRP
Procedure, shortened: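 Human proteinase 3 (final 34.5 nM) was added with DTNB to 0.1 M HEPES/0.5 M NaCl, pH 7.25, containing inhibitor (final 8.62 μM, from DMSO) and Boc-Ala-Ala-NVa-SBzl. Absorbance at 410 nm was followed for 2 min against a DMSO-only hydrolysis control. % remaining activity = (v/vo)×100, mean of duplicate or triplicate runs.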

[3] = target: T1, Neutrophil elastase (Homo sapiens); assay: Inhibition of human neutrophil elastase at 7 uM; conditions: TDE = time-dependent effect
Procedure, shortened: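 HNE (700 nM) incubated with inhibitor (7 μM) in 0.1 M HEPES/0.5 M NaCl, pH 7.25, 1% DMSO, in a constant-temperature bath. Aliquots were taken at intervals and added to MeOSuc-Ala-Ala-Pro-Val p-nitroanilide. Residual activity was read as absorbance at 410 nm over 60 s and expressed as percent remaining activity versus time.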

Structure (SMILES)	Ratio [1]	percent remaining activity [2]	inhibition [3]
CC(C)Cc1ccc(C(C)C(=O)OCN2C(=O)[C@H](CC(C)C)N(Cc3ccccc3)S2(=O)=O)cc1 (some centres undefined)	1580	inactive	
CC(C)Cc1ccc(C(C)C(=O)OCN2C(=O)[C@H](CC(C)C)N(C)S2(=O)=O)cc1 (some centres undefined)	201000	inactive	
CC(C)C[C@H]1C(=O)N(COC(=O)c2ccccc2O)S(=O)(=O)N1C	336000	inactive	
CC(C)C[C@H]1C(=O)N(COC(=O)Cc2ccccc2Nc2c(Cl)cccc2Cl)S(=O)(=O)N1C	981000	inactive	tde
CC(C)C[C@H]1C(=O)N(COC(=O)C(C)c2ccc(Oc3ccccc3)cc2)S(=O)(=O)N1C (some centres undefined)	501000	inactive	
CC(=O)Oc1ccccc1C(=O)OCN1C(=O)[C@H](CC(C)C)N(C)S1(=O)=O	419000	inactive	
CC(C)C[C@H]1C(=O)N(COC(=O)C(C)c2ccc(C(=O)c3ccccc3)cc2)S(=O)(=O)N1Cc1ccccc1 (some centres undefined)	31000	inactive	
CC(C)C[C@H]1C(=O)N(COC(=O)Cc2ccccc2)S(=O)(=O)N1C	357000	inactive	
CC(C)C[C@H]1C(=O)N(COC(=O)C(C)c2ccc(Oc3ccccc3)cc2)S(=O)(=O)N1Cc1ccccc1 (some centres undefined)	1770	inactive	
CC(C)C[C@H]1C(=O)N(COC(=O)C(C)c2ccc(C(=O)c3ccccc3)cc2)S(=O)(=O)N1C (some centres undefined)	540000	inactive	

The remaining lines, values ahead:

Ratio [1]	percent remaining activity [2]	inhibition [3]	Structure (SMILES)
3200	inactive		CC(C)C[C@H]1C(=O)N(COC(=O)CCc2ccccc2)S(=O)(=O)N1Cc1ccccc1
1.06e+06	inactive		CC(=O)Oc1ccccc1C(=O)OCN1C(=O)[C@H](CC(C)C)N(Cc2ccccc2)S1(=O)=O
296000	inactive		CC(C)C[C@H]1C(=O)N(COC(=O)CCc2ccccc2)S(=O)(=O)N1C
1.09e+06	inactive		CC(C)C[C@H]1C(=O)N(COC(=O)c2ccccc2O)S(=O)(=O)N1Cc1ccccc1
1330	inactive	tde	CC(C)C[C@H]1C(=O)N(COC(=O)Cc2ccccc2Nc2c(Cl)cccc2Cl)S(=O)(=O)N1Cc1ccccc1
63800	inactive		CC(C)C[C@H]1C(=O)N(COC(=O)Cc2ccccc2)S(=O)(=O)N1Cc1ccccc1
